Results from ChEMBL document CHEMBL4477243, “Discovery and SAR of a novel series of potent, CNS penetrant M4 PAMs based on a non-enolizable ketone core: Challenges in disposition” (Bioorg Med Chem Lett, 2016).

What was measured:
[1] = target: T1, Muscarinic acetylcholine receptor M4 (Rattus norvegicus, UniProt P08485); assay: Positive allosteric modulation activity at rat M4 receptor expressed in CHO cells co-expressing Gqi5 protein assessed as potentiation of EC20 acetyl choline-induced response by calcium mobilization assay; format: functional, cell-based; settings: read-out: EC50
T1 sequence (P08485 whole entry): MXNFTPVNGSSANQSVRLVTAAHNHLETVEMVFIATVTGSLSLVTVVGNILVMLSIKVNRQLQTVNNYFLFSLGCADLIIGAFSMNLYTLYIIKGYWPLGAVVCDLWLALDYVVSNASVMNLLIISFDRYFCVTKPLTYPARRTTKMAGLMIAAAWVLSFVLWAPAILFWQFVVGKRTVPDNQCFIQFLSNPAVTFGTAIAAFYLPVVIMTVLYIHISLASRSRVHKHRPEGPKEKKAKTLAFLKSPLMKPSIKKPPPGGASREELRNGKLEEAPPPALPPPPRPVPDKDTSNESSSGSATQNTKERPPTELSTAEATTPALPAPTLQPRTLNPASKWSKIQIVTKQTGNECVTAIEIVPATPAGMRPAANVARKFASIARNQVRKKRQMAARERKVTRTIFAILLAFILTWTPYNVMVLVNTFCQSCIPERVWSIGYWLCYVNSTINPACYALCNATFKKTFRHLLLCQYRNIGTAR
Outline: (§1)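 Calcium mobilization in CHO cells stably co-expressing human or rat M4 with the chimeric Gqi5 protein. Test compound given with a fixed EC20 concentration of acetylcholine. Potency reported as EC50; efficacy as % of the acetylcholine maximum. Means of three independent experiments, each in triplicate.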

[2] = target: T2, Muscarinic acetylcholine receptor M4 (Homo sapiens, UniProt P08173); assay: Positive allosteric modulation activity at human M4 receptor expressed in CHO cells co-expressing Gqi5 protein assessed as potentiation of EC20 acetyl choline-induced response by calcium mobilization assay; format: functional, cell-based; settings: read-out: EC50; outline: as §1
T2 sequence (P08173 whole entry): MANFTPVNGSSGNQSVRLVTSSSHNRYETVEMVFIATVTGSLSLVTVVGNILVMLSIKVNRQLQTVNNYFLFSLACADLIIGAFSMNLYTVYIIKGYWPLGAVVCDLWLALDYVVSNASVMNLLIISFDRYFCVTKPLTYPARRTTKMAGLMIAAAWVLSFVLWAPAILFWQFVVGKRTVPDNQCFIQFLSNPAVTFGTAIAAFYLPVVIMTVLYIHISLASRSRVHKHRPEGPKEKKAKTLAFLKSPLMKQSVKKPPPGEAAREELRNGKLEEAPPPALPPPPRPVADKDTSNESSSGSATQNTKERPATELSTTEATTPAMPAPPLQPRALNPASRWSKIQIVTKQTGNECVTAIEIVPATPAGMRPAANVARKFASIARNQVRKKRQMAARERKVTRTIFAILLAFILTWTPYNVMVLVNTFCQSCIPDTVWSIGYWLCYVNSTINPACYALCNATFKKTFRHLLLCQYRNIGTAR

[3] = target: T3, Muscarinic acetylcholine receptor M4 (Homo sapiens) (UniProt P08173); assay: Positive allosteric modulation activity at human M4 receptor expressed in CHO cells co-expressing Gqi5 protein assessed as potentiation of EC20 acetyl choline-induced response by calcium mobilization assay relative to acetylcholine; format: functional, cell-based; outline: as §1
T3 sequence (whole entry): T2 sequence (P08173 whole entry)

[4] = Fraction unbound in rat plasma; format: ADME, cell-free
Outline: (§2)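 Plasma protein binding, reported as fraction unbound in rat and human plasma. Single experiment (n=1) run in triplicate.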

[5] = target: T4, Cytochrome P450 1A2 (Homo sapiens, UniProt P05177); assay: Inhibition of CYP1A2 (unknown origin); format: ADME
T4 sequence (P05177 whole entry): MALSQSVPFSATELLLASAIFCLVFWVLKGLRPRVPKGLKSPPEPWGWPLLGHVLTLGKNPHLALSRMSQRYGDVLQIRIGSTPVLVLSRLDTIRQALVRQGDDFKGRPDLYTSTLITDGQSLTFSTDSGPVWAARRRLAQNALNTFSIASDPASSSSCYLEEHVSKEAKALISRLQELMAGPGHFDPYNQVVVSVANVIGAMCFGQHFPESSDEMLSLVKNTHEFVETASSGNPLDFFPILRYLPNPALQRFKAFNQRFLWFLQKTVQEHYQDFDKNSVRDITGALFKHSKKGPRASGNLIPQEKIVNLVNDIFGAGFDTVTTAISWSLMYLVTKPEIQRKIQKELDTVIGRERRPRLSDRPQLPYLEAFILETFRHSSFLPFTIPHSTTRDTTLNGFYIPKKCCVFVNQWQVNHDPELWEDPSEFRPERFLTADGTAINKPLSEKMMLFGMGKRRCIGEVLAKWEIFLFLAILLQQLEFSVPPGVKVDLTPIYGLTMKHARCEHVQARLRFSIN

[6] = tested on: Cytochrome P450; assay: Inhibition of Cytochrome P450 (unknown origin); format: ADME, protein assay; settings: human
[7] = Fraction unbound in human plasma; format: ADME, cell-free; outline: as §2
[8] = target: T5, Muscarinic acetylcholine receptor M4 (Rattus norvegicus) (UniProt P08485); assay: Positive allosteric modulation activity at rat M4 receptor expressed in CHO cells co-expressing Gqi5 protein assessed as potentiation of EC20 acetyl choline-induced response by calcium mobilization assay relative to acetylcholine; format: functional, cell-based; outline: as §1
T5 sequence (whole entry): T1 sequence (P08485 whole entry)

[9] = Ratio of drug level in Sprague-Dawley rat brain to plasma at 0.2 to 0.25 mg/kg, iv administered as cassette dose measured 0.25 hrs post dose; format: ADME, organism-based; settings: brain and plasma
Outline: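 Male Sprague-Dawley rats (n=1) received an IV cassette dose of 0.20-0.25 mg/kg. Brain and plasma sampled 0.25 hr post-administration. Total brain:plasma partition coefficient (Kp) measured; unbound coefficient (Kp,uu) calculated.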

SMILES	EC50 [1] [nM]	EC50 [2] [nM]	%max [3] [%]	fraction unbound [4]	inhibition (INH) [5]	inhibition (INH) [6]	fraction unbound [7]	%max [8] [%]	Kp at 0.25 h [9]
Cc1nnc2sc(C(O)c3ccccc3)c(N)c2c1C (configuration not stated)	> 10000	> 10000							
Cc1nnc2sc(C(=O)c3cccnc3)c(N)c2c1C	417	105	74	0.005 to 0.18	Active	Not Active	0.005 to 0.18	95	0.83 to 6.95
Cc1nnc2sc(C(O)c3ccncc3)c(N)c2c1C (configuration not stated)	> 10000	> 10000							
COc1ccc(C(O)c2sc3nnc(C)c(C)c3c2N)cc1 (configuration not stated)	> 10000	> 10000							
Nc1c(C(O)c2ccncc2)sc2nc(O)c3c(c12)CCCC3 (configuration not stated)	> 10000	> 10000							
Cc1nnc2sc(C(O)c3cccnc3)c(N)c2c1C (configuration not stated)	> 10000	> 10000							
Cc1nc2sc(C(O)c3cccnc3)c(N)c2c(C)c1Cl (configuration not stated)	> 10000	> 10000							
COc1ccc(C(O)c2sc3nc(C)cc(C)c3c2N)cc1 (configuration not stated)	> 10000	> 10000							
Cc1nc2sc(C(O)c3ccccc3)c(N)c2c(C)c1Cl (configuration not stated)	> 10000	> 10000							
Nc1c(C(=O)c2ccncc2)sc2nc(OCc3ccncc3)c3c(c12)CCC3	1230	295		0.005 to 0.18	Active	Not Active	0.005 to 0.18		0.83 to 6.95
COc1ccc(C(=O)c2sc3nc(C)cc(C)c3c2N)cc1	490	479	48	0.005 to 0.18	Active	Not Active	0.005 to 0.18	54	0.83 to 6.95
Cc1cc(C)c2c(N)c(C(=O)c3ccccc3)sc2n1	1500	891	47	0.005 to 0.18	Active	Not Active	0.005 to 0.18	46	0.83 to 6.95
Cc1nc2sc(C(=O)c3cccnc3)c(N)c2c(C)c1Cl	417	105	74	0.005 to 0.18	Active	Not Active	0.005 to 0.18	95	0.83 to 6.95
Cc1cc(C)c2c(N)c(C(O)c3ccccc3)sc2n1 (configuration not stated)	> 10000	> 10000							
Cc1cc(C)c2c(N)c(C(O)c3ccc(F)cc3F)sc2n1 (configuration not stated)	> 10000	> 10000							
Cc1cc(C)c2c(N)c(C(O)c3ccc(O)cc3)sc2n1 (configuration not stated)	> 10000	> 10000							
Cc1nnc2sc(C(O)c3ccc(F)cc3F)c(N)c2c1C (configuration not stated)	> 10000	> 10000							
Cc1nnc2sc(C(=O)c3ccccc3)c(N)c2c1C	166	102	76	0.005 to 0.18	Active	Not Active	0.005 to 0.18	67	
COc1ccc(CCC(=O)c2sc3nnc(C)c(C)c3c2N)cc1F	254	380	69.1					77.2	11
Cc1cc(C)c2c(N)c(C(=O)c3ccc(F)c(Cl)c3)sc2n1	195	240	45	0.005 to 0.18	Active	Not Active	0.005 to 0.18	41	0.83 to 6.95
Cc1nnc2sc(C(=O)c3ccncc3)c(N)c2c1C	3550	891	76	0.005 to 0.18	Active	Not Active	0.005 to 0.18	68	
Cc1cc(C)c2c(N)c(C(O)c3ccc(F)c(Cl)c3)sc2n1 (configuration not stated)	> 10000	> 10000							
Nc1c(C(O)c2ccncc2)sc2nc(OCCN3CCOCC3)c3c(c12)CCC3 (configuration not stated)	> 10000	> 10000							
Nc1c(C(O)c2ccncc2)sc2nc(OCc3ccncc3)c3c(c12)CCC3 (configuration not stated)	> 10000	> 10000							
Cc1cc(C)c2c(N)c(C(=O)CCc3ccncc3)sc2n1	540	479	59.1					67.9	11
Cc1nc2sc(C(=O)c3ccccc3)c(N)c2c(C)c1Cl	692	372	45	0.005 to 0.18	Active	Not Active	0.005 to 0.18	43	
Nc1c(C(=O)c2ccncc2)sc2nc(OCCN3CCOCC3)c3c(c12)CCC3	417	76		0.005 to 0.18	Active	Not Active	0.005 to 0.18		
